HSF1 activator = HSF-1 activators, primary screen, NIH3T3-HGL cells, MG132 stress, luminescence, single point; NIH3T3-HGL HSF-1 luciferase reporter, 8 h; 100% = twice DMSO control signal; AID 504408, 2011; hit rate 1.7% among 300,000; activation, % at 9 µM;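 active = mean replicate activation of at least 50% with a set share of replicates each reaching 50%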
Hsp70 act = Hsp70 transcriptional activators, primary screen, cell-based, HeLa, Hsp70 promoter luciferase, luminescence, 10 µM | AID 1203, 2008 | hit rate 0.04% among 200,000 | activation, % at 10 µM | HeLa Hsp70 promoter luciferase reporter; scaled: vehicle 0, proteasome-inhibitor control 100%;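 active = activation above the mean across all tested compounds plus 3 SD, cutoff set per campaign, cut at about 5.5% in these data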
HSF1 inhib = HSF1 inhibitors in luciferase reporter cells, primary screen, cell-based, NIH3T3, luminescence. hit rate 0.77% among 300,000. activity change, negative = inhibition, % at 7.5 µM (by protocol). NIH3T3-HGL HSE-luciferase, MG132-induced, luminescence 8 h; active compounds read low;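 active = more than half of replicate wells show activity change below -50%, luminescence cut by over half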;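 also: luciferase reports HSF-1 transcriptional activity via heat shock element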
Lmaj promast = Leishmania major promastigote growth inhibition, primary screen | Leishmania major promastigotes, resazurin fluorescence viability | inhibition, % at 10 µM | hit rate 9% among 200,000; in the data active = inhibition above about 50%;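 also: promastigotes grown with compound for 44 hours at 28 °C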
T cruzi inh = inhibitors of intracellular T. cruzi growth, primary screen, luminescence, NIH3T3 host cells | hit rate 1.4% among 300,000 | inhibition, % (no concentration beside the values) | T. cruzi beta-gal in NIH3T3, 90 h | AID 1885, 2009;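 active = mean inhibition across valid replicates above about 55%, limit read from the data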;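 also: signal also drops with host cell toxicity which is not excluded here; higher percent means less beta-gal luminescence so fewer parasites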
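Incubation – ≥90 h infection period, 3 h prior cell attachment · System – NIH/3T3 fibroblasts plus reporter T. cruzi · Doses – compound pinned at 50 nL/well, DMSO · Read-out basis – percent inhibition of parasite-derived β-gal signal · Signal – luminescent β-galactosidase signal after 60 min lysis · Also added – 5000 T. cruzi trypomastigotes/well · Medium – Low-serum DMEM with 2% FBS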
Numbers stand for hits. This is one part of a sample in which hits are shown more often than they occur.

`COc1ccc(-n2c(=S)[nH]c3cc(C(=O)Nc4ccc(C)c(F)c4)ccc3c2=O)c(OC)c1` gave HSF1 activator inactive, HSF1 inhib inactive and T cruzi inh inactive.
CCN1CCN(C(=O)C2CCN(Cc3nc(-c4cccc(Cl)c4)oc3C)CC2)CC1 was read as HSF1 activator inactive, Hsp70 act inactive, HSF1 inhib inactive, Lmaj promast 66 and T cruzi inh inactive.
For CN(C)/C=N/N(C)c1ncccc1[N+](=O)[O-] the results were HSF1 activator inactive, HSF1 inhib inactive and T cruzi inh inactive.
O=C(CCc1ccccc1)NNC(=O)Cc1ccccc1 was read as HSF1 activator inactive, Hsp70 act inactive, HSF1 inhib inactive, Lmaj promast inactive and T cruzi inh inactive.
`COc1ccc(NS(=O)(=O)c2c(F)cc(F)c(Cl)c2F)cc1S(=O)(=O)N1CCCCC1` gave HSF1 activator inactive, Hsp70 act inactive, HSF1 inhib inactive, Lmaj promast inactive and T cruzi inh inactive.
`O=C1CN(C(=O)c2cccc(F)c2)C(c2ccc(F)cc2)c2cc(F)ccc2N1` (centres undefined) gave HSF1 activator inactive, HSF1 inhib inactive and T cruzi inh inactive.
For Cc1cc(C)nc(NC(=NCCc2c[nH]c3ccccc23)NC(=O)Nc2ccc(Cl)cc2)n1 the results were HSF1 activator inactive, Hsp70 act inactive, HSF1 inhib inactive, Lmaj promast 73.1 and T cruzi inh inactive.
Screening COC(=O)[C@@]1(Cc2ccc(OC)cc2)[C@@H]2C(=CC(=O)[C@H]2CC(=O)C(=O)N2CCCC2)CN1C(=O)c1ccccc1 returned Hsp70 act inactive and Lmaj promast 100.
For COc1cc(NC(=O)CCc2nnc3ccc(N4CCN(C)CC4)nn23)cc(OC)c1 the results were HSF1 activator inactive, HSF1 inhib inactive and T cruzi inh inactive.
For CC(=O)/C(N=Nc1ccc2c(c1)OCO2)=C(\C)O the results were HSF1 activator inactive, Hsp70 act inactive, HSF1 inhib inactive, Lmaj promast 57 and T cruzi inh inactive.
O=C(/C=C/c1ccc(F)cc1)c1ccccc1Br was read as HSF1 activator inactive, Hsp70 act inactive, HSF1 inhib inactive, Lmaj promast 94 and T cruzi inh inactive.
For COc1ccc(CCNC(=O)CCCCC(=O)NCCc2ccc(OC)c(OC)c2)cc1OC the results were HSF1 activator inactive, HSF1 inhib inactive and T cruzi inh inactive.
`CCc1noc(C)c1C(=O)NCCN1C(=O)S/C(=C\c2ccc(OC)cc2)C1=O` gave HSF1 activator inactive, HSF1 inhib inactive and T cruzi inh inactive.
CCOC(=O)C(C)(C)N(Cc1ccc(Cl)cc1)S(=O)(=O)c1ccc(Cl)c([N+](=O)[O-])c1 was read as HSF1 activator 66, Hsp70 act inactive, HSF1 inhib inactive, Lmaj promast 99 and T cruzi inh inactive.
`CCOC(=O)N1CCC(NC(=O)CN2C(=O)CSc3ncccc32)CC1` gave HSF1 activator inactive, Hsp70 act inactive, HSF1 inhib inactive, Lmaj promast inactive and T cruzi inh inactive.
Screening Cc1ccccc1CN(C)CC(=O)Nc1c(C)cccc1C(C)C returned HSF1 activator inactive, Hsp70 act inactive, HSF1 inhib inactive, Lmaj promast inactive and T cruzi inh inactive.
Screening COc1cc(S(=O)(=O)NCCCN2CCOCC2)ccc1Cl returned HSF1 activator inactive, Hsp70 act inactive, HSF1 inhib inactive, Lmaj promast 92.9 and T cruzi inh inactive.
For CCOC(=O)C1CCN(Cc2cccc(Oc3ccc(Cl)cc3)c2)CC1 the results were HSF1 activator inactive, HSF1 inhib inactive and T cruzi inh inactive.
`COc1cc(CNCCN(C)C)c(Br)cc1OCC(=O)NCc1ccccc1` gave HSF1 activator inactive, Hsp70 act inactive, HSF1 inhib inactive, Lmaj promast 99 and T cruzi inh inactive.
C=Cc1ccc(Cn2c(=O)n(C)c(=O)c3sccc32)cc1 was read as HSF1 activator inactive, HSF1 inhib inactive and T cruzi inh inactive.
Screening CC1CCN(c2c([N+](=O)[O-])nn(-c3ccc4c(c3)OCCO4)[n+]2[O-])CC1 returned HSF1 activator inactive, Hsp70 act inactive, HSF1 inhib inactive, Lmaj promast inactive and T cruzi inh 62.
Screening CN(C(=O)COC(=O)c1ccc2c(c1)OCO2)c1c(N)n(Cc2ccccc2)c(=O)[nH]c1=O returned HSF1 activator inactive, HSF1 inhib inactive and T cruzi inh inactive.
